Results as given in ChEMBL document CHEMBL3352574, “Incorporation of triphenylphosphonium functionality improves the inhibitory properties of phenothiazine derivatives in Mycobacterium tuberculosis” (Bioorg Med Chem, 2014).
Converted amounts (≈) assume the structure as drawn. The source made the active and inactive calls. No cut-off for these calls is given here.

Tests used:
[1] = tested on: Mycolicibacterium smegmatis; assay: Bactericidal activity against Mycobacterium smegmatis at 500 uM after 3 to 24 hrs by colony forming unit count method; format: functional, organism-based
Procedure, shortened: (§1)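 Cultures grown in LBT to OD600 ~0.5, then dosed at 8.9 μM per OD600, or CCCP at 500 μM; no-compound and DMSO controls. OD600 taken at 0, 3, 9 and 24 h. CFU at 0, 9 and 24 h: cells washed, diluted in PBS + 0.05% Tween80, spotted on LBT (Miles–Misra), counted after 3 days at 37°C (5–50 colonies). Three biological replicates.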

[2] = Inhibition of Mycobacterium tuberculosis NDH2
[3] = tested on: Mycobacterium tuberculosis; assay: Antimicrobial activity against Mycobacterium tuberculosis H37Ra after 5 days by serial macrobroth dilution method; format: functional, organism-based; settings: 120 h
Procedure, shortened: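 M. tuberculosis H37Ra in 7H9 with 0.5% glycerol, 10% ADC and 0.05% Tween80. Serial macrobroth dilution 128–0.5 μg/mL, log-phase inoculum to final OD600 0.005, 37°C, 200 rpm. Growth read visually at 5 days. No-compound and DMSO controls included. Three biological replicates averaged.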

[4] = tested on: Mycolicibacterium smegmatis; assay: Antimicrobial activity against Mycobacterium smegmatis (MC2) 155 after 24 hrs by serial macrobroth dilution method; format: functional; settings: (MC2) 155, 24 h
Procedure, shortened: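 Serial macrobroth dilution, 128–0.5 μg/mL in LBT (LB + 0.05% Tween80). Log-phase mc²155 inoculated to final OD600 0.005, incubated 37°C at 200 rpm. Growth scored by eye after 24 h. No-compound and DMSO controls included. Figure data are the average of three biological replicates.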

[5] = tested on: Mycolicibacterium smegmatis; assay: Bacteriostatic against Mycobacterium smegmatis at 4.8 ug/ml after 3 to 24 hrs by colony forming unit count method; format: functional, organism-based; procedure, shortened: as §1
[6] = tested on: Mycolicibacterium smegmatis; assay: Inhibition of NDH2 in Mycobacterium smegmatis (MC2) 155 membrane assessed inhibition of oxygen consumption relative to control
Procedure, shortened: (§2)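 Clark-type O2 electrode, 2 mL mix at 37°C, calibrated to 220 nmol O2/mL with air-saturated 20 mM sodium phosphate pH 8.0. M. smegmatis membrane vesicles (French press, 100,000 × g pellet) driven by 10 mM NADH. Test range 0–80 μM; TPZ 0–200 μM. Controls: 80 μM comparators, DMSO, 200 μM KCN, no compound. Two-tailed t-test, p<0.05.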

[7] = (§3) Inhibition of NDH2 in Mycobacterium smegmatis (MC2) 155 membranes assessed NADH oxidation relative to control; design: species or system Mycolicibacterium smegmatis
Procedure, shortened: (§4)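 M. smegmatis membranes at 50 μg/mL in 20 mM sodium phosphate pH 8.0 at 37°C, with compound (0–200 μM) preincubated 30 s. Reaction started with 200 μM NADH; A340 followed (ε 6.22 mM⁻¹cm⁻¹), activity in μmol NADH/min/mg. Data normalized to uninhibited activity, IC50 by log(inhibitor) vs response fit. Mean of three independent experiments.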

[8] = tested on: Mycolicibacterium smegmatis; assay: Effect on NDH2 in Mycobacterium smegmatis (MC2) 155 membrane assessed increase in oxygen consumption relative to control; procedure, shortened: as §2
[9] = tested on: Mycolicibacterium smegmatis; assay: Bactericidal activity against Mycobacterium smegmatis at 8.9 uM after 3 to 24 hrs by colony forming unit count method; format: functional, organism-based; procedure, shortened: as §1
[10] = tested on: Mycolicibacterium smegmatis; assay: as §3; procedure, shortened: as §4

N#CC(C#N)=NNc1cccc(Cl)c1
Activity [1]: Active

CN(C)CCCN1c2ccccc2Sc2ccc(Cl)cc21 [CHLORPROMAZINE]
IC50 [2]: 10 µM | MIC [3]: 10 µg/mL (≈ 31.4 µM)

CC(CN1c2ccccc2Sc2ccccc21)N(C)C (stereo not drawn) [PROMETHAZINE]
MIC [3]: 20 µg/mL (≈ 70.3 µM)

[Cl-].c1ccc([P+](CCCN2c3ccccc3Sc3ccccc32)(c2ccccc2)c2ccccc2)cc1
MIC [4]: 4 µg/mL | Activity [5]: Active | INH [6]: 40 µM | IC50 [7]: 15.1 µM

CCC[P+](c1ccccc1)(c1ccccc1)c1ccccc1.[Br-]
Activity [8]: Active | Activity [9]: inactive | MIC [4]: > 128 µg/mL | inhibition [10]: inactive | IC50 [3]: > 128 µg/mL

FC(F)(F)c1ccc2c(c1)Nc1ccccc1S2
MIC [4]: > 64 µg/mL | IC50 [3]: > 64 µg/mL

c1ccc2c(c1)Nc1ccccc1S2 [PHENOTHIAZINE]
Activity [9]: inactive | MIC [4]: > 64 µg/mL | inhibition [10]: inactive | IC50 [3]: > 64 µg/mL

C=C(C)[C@H]1Cc2c(ccc3c2O[C@@H]2COc4cc(OC)c(OC)cc4[C@@H]2C3=O)O1
inhibition [10]: inactive

Clc1ccc2c(c1)Nc1ccccc1S2
MIC [4]: > 64 µg/mL | IC50 [3]: > 64 µg/mL

Clc1ccc2c(c1)N(CCC[P+](c1ccccc1)(c1ccccc1)c1ccccc1)c1ccccc1S2.[Cl-]
MIC [4]: 6 µg/mL | IC50 [3]: 1 µg/mL

FC(F)(F)c1ccc2c(c1)N(CCC[P+](c1ccccc1)(c1ccccc1)c1ccccc1)c1ccccc1S2.[Cl-]
MIC [4]: 12 µg/mL | IC50 [3]: 1 µg/mL

CN1CCN(CCCN2c3ccccc3Sc3ccc(C(F)(F)F)cc32)CC1 [TRIFLUOPERAZINE]
MIC [4]: 64 µg/mL (≈ 157 µM) | IC50 [2]: 12 µM | INH [6]: 100 µM | IC50 [7]: 60.1 µM | IC50 [3]: 8 µg/mL (≈ 19.6 µM)

CN(C)CCCN1c2ccccc2Sc2ccccc21 [PROMAZINE]
MIC [4]: > 128 µg/mL | IC50 [3]: 128 µg/mL (≈ 450 µM)
